One block for each compound: values may come before it.
What was measured:
[1] = target: T1, Neutrophil elastase (Homo sapiens) (UniProt P08246)
T1 sequence (whole entry): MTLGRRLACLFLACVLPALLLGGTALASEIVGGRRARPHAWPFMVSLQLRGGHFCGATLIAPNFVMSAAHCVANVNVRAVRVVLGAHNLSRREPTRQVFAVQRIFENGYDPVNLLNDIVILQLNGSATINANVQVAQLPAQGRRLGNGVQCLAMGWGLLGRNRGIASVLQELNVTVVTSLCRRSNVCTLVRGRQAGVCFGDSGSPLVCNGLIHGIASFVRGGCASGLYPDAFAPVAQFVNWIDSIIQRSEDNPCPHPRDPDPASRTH

[2] = Half-life value of the compound.; format: ADME
Procedure, shortened: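 Chemical stability: compound dissolved at 1 mg/mL in 0.5 M MOPS, pH 8.0, held at 25 °C in capped vial; aliquots quenched in 2% aqueous TFA and analysed by reverse-phase HPLC over one to two half-lives. Peak areas fit to first-order decay F(t)=A/2^(t/t1/2) to give t1/2.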

Cricetinae gen. sp. [3] = experiment: Compound was evaluated in vivo for inhibition of HLE-induced hemorrhage in hamster lung at 400 microg, 30 min after administration; format: functional, Cricetulus griseus
Cricetinae gen. sp. [4] = experiment: Compound was evaluated in vivo for inhibition of HLE-induced hemorrhage in hamster lung at 100 microg, 30 min after administration prior to HLE; format: functional, Cricetulus griseus
Procedure, shortened: (§1)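 Hamster, intratracheal dosing of compound (per animal) 30 min before IT instillation of 50 μg HLE (50 units in Experimental); hemorrhage read 3 h later: lungs lavaged with saline, hemoglobin in lavage measured at 414 nm. Percent inhibition from drug-treated vs vehicle-treated hemorrhage; three animals per dose and time. Titration at 100, 30, 10, 3 μg/animal gives ED50.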

Cricetinae gen. sp. [5] = experiment: Compound was evaluated in vivo for inhibition of HLE-induced hemorrhage in hamster lung at 10microg, 30 min after administration prior to HLE; format: functional, Cricetulus griseus
Procedure, shortened: as §1

Cricetinae gen. sp. [6] = experiment: Compound was evaluated in vivo for inhibition of HLE-induced hemorrhage in hamster lung at 30microg, 30 min after administration prior to HLE; format: functional, Cricetulus griseus
Procedure, shortened: as §1

Cricetinae gen. sp. [7] = experiment: Compound was evaluated in vivo for inhibition of HLE-induced hemorrhage in hamster lung at 100 microg, 30 min after administration; format: functional, Cricetulus griseus
Procedure, shortened: as §1

Cricetinae gen. sp. [8] = experiment: Compound was evaluated in vivo for inhibition of HLE-induced hemorrhage in hamster lung at 100 microg 30 min after administration; format: functional, Cricetulus griseus
Procedure, shortened: as §1

Cricetinae gen. sp. [9] = experiment: Compound was evaluated in vivo for inhibition of HLE-induced hemorrhage in hamster lung at 100 microg 90 min after administration; format: functional, Cricetulus griseus
Cricetinae gen. sp. [10] = experiment: Compound was evaluated in vivo for inhibition of HLE-induced hemorrhage in hamster lung at 200 microg, 1 hr after administration prior to HLE; format: functional, Cricetulus griseus
Procedure, shortened: (§2)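 Hamster duration protocol: 200 μg/animal given intratracheally 60, 120, 180 or 240 min before IT HLE instillation; hemorrhage scored after 3 h as hemoglobin (414 nm) in saline lung lavage, relative to vehicle-treated animals; three animals per point. T50 taken as time at which 50% inhibition is still obtained.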

Cricetinae gen. sp. [11] = experiment: Compound was evaluated in vivo for inhibition of HLE-induced hemorrhage in hamster lung at 200 microg, 2 hr after administration prior to HLE; format: functional, Cricetulus griseus
Procedure, shortened: as §2

Cricetinae gen. sp. [12] = experiment: Compound was evaluated in vivo for inhibition of HLE-induced hemorrhage in hamster lung at 200 microg, 3h after administration prior to HLE; format: functional, Cricetulus griseus
Procedure, shortened: as §2

Neutrophil elastase = target: T2, Neutrophil elastase (Homo sapiens, UniProt P08246); experiment: In vitro inhibitory activity against human leukocyte elastase
T2 sequence (P08246 whole entry): T1 sequence (whole entry)

Cricetinae gen. sp. [13] = experiment: Compound was evaluated in vivo for inhibition of HLE-induced hemorrhage in hamster lung at 10 ug 30 min after administration prior to HLE; format: functional, Cricetulus griseus
Procedure, shortened: as §1

Cricetinae gen. sp. [14] = experiment: Compound was evaluated in vivo for inhibition of HLE-induced hemorrhage in hamster lung at 100 microg 30 min after administration prior to HLE; format: functional, Cricetulus griseus
Procedure, shortened: as §1

Cricetinae gen. sp. [15] = experiment: Compound was evaluated in vivo for inhibition of HLE-induced hemorrhage in hamster lung at 30 ug 30 min after administration prior to HLE; format: functional, Cricetulus griseus
Procedure, shortened: as §1

Cricetinae gen. sp. [16] = experiment: Compound was evaluated in vivo for inhibition of HLE-induced hemorrhage in hamster lung at 200 microg 4 hr after administration prior to HLE; format: functional, Cricetulus griseus
Procedure, shortened: as §2

Cricetinae gen. sp. [17] = experiment: Compound was evaluated in vivo for inhibition of HLE-induced hemorrhage in hamster lung at 200 microg 3h after administration prior to HLE; format: functional, Cricetulus griseus
Procedure, shortened: as §2

Cricetinae gen. sp. [18] = experiment: Compound was evaluated in vivo for inhibition of HLE-induced hemorrhage in hamster lung at 200 microg 1 hr after administration prior to HLE; format: functional, Cricetulus griseus
Procedure, shortened: as §2

Cricetinae gen. sp. [19] = experiment: Compound was evaluated in vivo for inhibition of HLE-induced hemorrhage in hamster lung at 200 microg 2 hr after administration prior to HLE; format: functional, Cricetulus griseus
Procedure, shortened: as §2

Cricetinae gen. sp. [20] = experiment: Compound was evaluated in vivo for inhibition of HLE-induced hemorrhage in hamster lung at 200 microg, 4 hr after administration prior to HLE; format: functional, Cricetulus griseus
Procedure, shortened: as §2

Cricetinae gen. sp. [21] = experiment: Compound was evaluated in vivo for inhibition of HLE-induced hemorrhage in hamster lung at 10 microg, 30 min after administration prior to HLE; format: functional, Cricetulus griseus
Procedure, shortened: as §1

Cricetinae gen. sp. [22] = experiment: Compound was evaluated in vivo for inhibition of HLE-induced hemorrhage in hamster lung at 3 microg, 30 min after administration prior to HLE; format: functional, Cricetulus griseus
Procedure, shortened: as §1

Cricetinae gen. sp. [23] = experiment: Compound was evaluated in vivo for inhibition of HLE-induced hemorrhage in hamster lung at 30 microg, 30 min after administration prior to HLE
Cricetinae gen. sp. [24] = experiment: Compound was evaluated in vivo for inhibition of HLE-induced hemorrhage in hamster lung at 100 microg 5 min after administration; format: functional, Cricetulus griseus
Cricetinae gen. sp. [25] = experiment: Compound was evaluated in vivo for inhibition of HLE-induced hemorrhage in hamster lung at 400 microg, 5 min after administration; format: functional, Cricetulus griseus

k obs / 1 [1]: 600 M⁻¹ s⁻¹
Compound: CO[C@H]1C(=O)N2C(C(=O)N(C)CC(=O)O)=C(COC(=O)NCc3ccccc3)CS(=O)(=O)[C@H]12
Inhibition (Cricetinae gen. sp. [4]): 91% | Inhibition (Cricetinae gen. sp. [5]): 27% | Inhibition (Cricetinae gen. sp. [6]): 93%

k obs / 1 [1]: 8600 M⁻¹ s⁻¹
Compound: CO[C@H]1C(=O)N2C(C(=O)N(C)Cc3ccc(C(=O)O)cc3)=C(COC(C)=O)CS(=O)(=O)[C@H]12
Inhibition (Cricetinae gen. sp. [7]): 65%

k obs / 1 [1]: 100 M⁻¹ s⁻¹
Compound: CC[C@H]1C(=O)N2C(C(=O)N(C)CC(=O)O)=C(COC(=O)c3ccc(C(=O)O)cc3)CS(=O)(=O)[C@H]12
Inhibition (Cricetinae gen. sp. [10]): 84% | Inhibition (Cricetinae gen. sp. [11]): 59% | Inhibition (Cricetinae gen. sp. [12]): 57%

k obs / 1 [1]: 600 M⁻¹ s⁻¹
Compound: CO[C@H]1C(=O)N2C(C(=O)N(C)CC(=O)O)=C(COC(=O)c3ccccc3)CS(=O)(=O)[C@H]12
Inhibition (Cricetinae gen. sp. [20]): 5% | Inhibition (Cricetinae gen. sp. [4]): 87% | Inhibition (Cricetinae gen. sp. [10]): 88% | Inhibition (Cricetinae gen. sp. [11]): 58% | Inhibition (Cricetinae gen. sp. [12]): 38% | Inhibition (Cricetinae gen. sp. [6]): 58%

k obs / 1 [1]: 10000 M⁻¹ s⁻¹
Compound: CO[C@H]1C(=O)N2C(C(=O)N(C)Cc3ccccc3)=C(COC(=O)c3ccc(C(=O)O)cc3)CS(=O)(=O)[C@H]12

More lines, now with the values behind:

Compound: CC[C@H]1C(=O)N2C(C(=O)N(C)CC(=O)O)=C(COC(C)=O)CS(=O)(=O)[C@H]12
k obs / 1 [1]: 30 M⁻¹ s⁻¹ | half-life [2]: > 50 h

Compound: CO[C@H]1C(=O)N2C(C(=O)NC(C)(C)C)=C(COC(C)=O)CS(=O)(=O)[C@H]12
Inhibition (Cricetinae gen. sp. [3]): -5% | k obs / 1 [1]: 2200 M⁻¹ s⁻¹

Compound: CO[C@H]1C(=O)N2C(C(=O)OC(C)(C)C)=C(CSc3nc(=O)c(=O)[nH]n3C)CS(=O)(=O)[C@H]12
Inhibition (Cricetinae gen. sp. [8]): 90% | Inhibition (Cricetinae gen. sp. [9]): 18% | k obs / 1 [1]: 8600 M⁻¹ s⁻¹

Compound: CO[C@H]1C(=O)N2C(C(=O)N3CCC[C@@H]3C(=O)O)=C(COC(C)=O)CS(=O)(=O)[C@H]12
Ki (Neutrophil elastase): 3.4 µM | half-life [2]: < 5 h

Compound: CO[C@H]1C(=O)N2C(C(=O)N(C)CCC(=O)O)=C(CSc3nc(=O)c(=O)[nH]n3C)CS(=O)(=O)[C@H]12
Inhibition (Cricetinae gen. sp. [13]): 45% | Inhibition (Cricetinae gen. sp. [14]): 96% | Inhibition (Cricetinae gen. sp. [15]): 74% | Inhibition (Cricetinae gen. sp. [16]): -23% | Inhibition (Cricetinae gen. sp. [17]): 46% | k obs / 1 [1]: 1000 M⁻¹ s⁻¹ | Inhibition (Cricetinae gen. sp. [18]): 95% | Inhibition (Cricetinae gen. sp. [19]): 87%

Compound: CO[C@H]1C(=O)N2C(C(=O)N3CCC(C(=O)O)C3)=C(COC(C)=O)CS(=O)(=O)[C@H]12 (some centres undefined)
k obs / 1 [1]: 1900 M⁻¹ s⁻¹

Compound: CO[C@H]1C(=O)N2C(C(=O)N(C)[C@@H](C)C(=O)O)=C(COC(C)=O)CS(=O)(=O)[C@H]12
Inhibition (Cricetinae gen. sp. [20]): 21% | Inhibition (Cricetinae gen. sp. [21]): 78% | Inhibition (Cricetinae gen. sp. [4]): 96% | Inhibition (Cricetinae gen. sp. [22]): 50% | Inhibition (Cricetinae gen. sp. [23]): 89% | Inhibition (Cricetinae gen. sp. [10]): 94% | Inhibition (Cricetinae gen. sp. [11]): 81% | Inhibition (Cricetinae gen. sp. [12]): 47% | k obs / 1 [1]: 500 M⁻¹ s⁻¹

Compound: CO[C@H]1C(=O)N2C(C(=O)N3CCC(O)C3)=C(COC(C)=O)CS(=O)(=O)[C@H]12 (some centres undefined)
k obs / 1 [1]: 12000 M⁻¹ s⁻¹

Compound: CO[C@H]1C(=O)N2C(C(=O)OCc3ccc(C(=O)O)cc3)=C(COC(C)=O)CS(=O)(=O)[C@H]12
Inhibition (Cricetinae gen. sp. [24]): 98% | half-life [2]: 5 h

Compound: CO[C@H]1C(=O)N2C(C(=O)OC(C)(C)C)=C(COC(=O)CCC(=O)O)CS(=O)(=O)[C@H]12
Inhibition (Cricetinae gen. sp. [25]): 98%

From ChEMBL document CHEMBL1125311, “Inhibition of human leukocyte elastase. 4. Selection of a substituted cephalosporin (L-658,758) as a topical aerosol” (J Med Chem, 1992)
